These results are taken from ChEMBL document CHEMBL1143334, “Peri-substituted hexahydro-indolones as novel, potent and selective human EP3 receptor antagonists” (Bioorg Med Chem Lett, 2009).

Usually pIC50 stands for the negative decadic logarithm of the IC50, by convention in mol/L. Usually solubility stands for the dissolved amount per volume that the medium holds.

The target in data set [1] is T1, Prostaglandin E2 receptor EP3 subtype (Homo sapiens, UniProt P43115).
T1 sequence (P43115 whole entry): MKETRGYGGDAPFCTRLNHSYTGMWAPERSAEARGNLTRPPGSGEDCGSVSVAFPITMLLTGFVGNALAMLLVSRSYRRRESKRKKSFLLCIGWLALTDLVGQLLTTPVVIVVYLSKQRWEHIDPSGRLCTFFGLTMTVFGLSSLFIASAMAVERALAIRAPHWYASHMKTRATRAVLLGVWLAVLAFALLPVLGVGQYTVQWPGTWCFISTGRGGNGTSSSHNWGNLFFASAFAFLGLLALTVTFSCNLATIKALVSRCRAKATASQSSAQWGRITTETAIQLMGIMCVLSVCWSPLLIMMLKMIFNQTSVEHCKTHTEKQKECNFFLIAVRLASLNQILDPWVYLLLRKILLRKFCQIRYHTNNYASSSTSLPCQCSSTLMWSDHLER
Kind of data set: Displacement of [3H]PGE2 from human EP3 receptor. An outline of the steps:
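Displacement of [3H]-PGE2 from human EP3 receptor membrane preparations was run in buffer. IC50 values come from at least three experiments each.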
(Loss of bound radioactivity is the signal in a displacement assay; it reports binding, not function.)

Data set [2] concerns the target T2, Prostaglandin E2 receptor EP3 subtype (Homo sapiens) (UniProt P43115).
T2 sequence (whole entry): T1 sequence (P43115 whole entry)
Nature of the data set: Ratio of IC50 for human EP3 receptor in presence of 10% human serum to IC50 for human EP3 receptor in buffer. The procedure, abridged: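 Displacement of [3H]-PGE2 from human EP3 membrane preparations was run both with 10% human serum and in buffer alone. Fold-shift is IC50 with serum divided by IC50 in buffer.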

The nature of data set [3]: Metabolic stability in rat liver microsomes after 30 mins. Format: ADME, Microsome. The note with it: read-out: Stability. An outline of the steps: (§1)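 Compound was incubated 30 min with liver microsomes from each species. Percent parent remaining was measured by LC/MS/MS.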
On the technique in general: Microsomes from liver hold many membrane-bound enzymes, among them those of drug oxidation.

Data set [4] can be described thus: Metabolic stability in human liver microsomes after 30 mins. It counts as ADME, Microsome. The note with it: read-out: Stability. An outline of the steps:
as §1

A short description of data set [5]: Metabolic stability in dog liver microsomes after 30 mins. It counts as ADME, Canis lupus familiaris, Microsome. The note with it: read-out: Stability. An outline of the steps:
as §1

A short description of data set [6]: Metabolic stability in monkey liver microsomes after 30 mins. Format: ADME, Macaca mulatta, Microsome. The note with it: rhesus monkey, read-out: Stability. The procedure, abridged:
as §1

The nature of data set [7]: Aqueous solubility in 50 mM PSB buffer at pH 7.4 by HPLC analysis. It counts as physicochemical. An outline of the steps: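 Samples were stirred overnight in 50 mM PSB buffer, pH 7.4, then filtered. Concentration was measured by HPLC against a 5-point standard curve, giving thermodynamic solubility.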
For data set [8], the species on record is Homo sapiens. Nature of the data set: Selectivity of human EP1 receptor over human EP3 receptor.
The species entered for data set [9] is Homo sapiens. Nature of the data set: Selectivity of human EP2 receptor over human EP3 receptor.
For data set [10], the species on record is Homo sapiens. Kind of data set: Selectivity of human EP4 receptor over human EP3 receptor.
Data set [11] is filed under the species Homo sapiens. Nature of the data set: Selectivity of human FP receptor over human EP3 receptor.
The target of data set [12] is T3, Prostaglandin E2 receptor EP1 subtype (Homo sapiens) (UniProt P34995).
T3 sequence (whole entry): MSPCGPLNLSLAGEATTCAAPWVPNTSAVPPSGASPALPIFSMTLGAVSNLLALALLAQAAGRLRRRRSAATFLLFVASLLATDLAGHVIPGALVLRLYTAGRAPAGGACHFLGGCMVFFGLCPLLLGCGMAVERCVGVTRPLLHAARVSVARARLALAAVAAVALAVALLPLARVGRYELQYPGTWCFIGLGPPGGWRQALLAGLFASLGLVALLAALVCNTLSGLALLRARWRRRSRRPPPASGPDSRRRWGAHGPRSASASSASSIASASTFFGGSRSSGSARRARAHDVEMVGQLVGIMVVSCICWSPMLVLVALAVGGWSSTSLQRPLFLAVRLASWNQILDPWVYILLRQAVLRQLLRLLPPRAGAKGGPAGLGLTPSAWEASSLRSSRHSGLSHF
Kind of data set: Binding affinity to human EP1 receptor at 20 uM by radioligand binding assay.

The target in data set [13] is T4, Prostaglandin E2 receptor EP2 subtype (Homo sapiens, UniProt P43116). Kind of data set: Binding affinity to human EP2 receptor by radioligand binding assay.
T4 sequence (P43116 whole entry): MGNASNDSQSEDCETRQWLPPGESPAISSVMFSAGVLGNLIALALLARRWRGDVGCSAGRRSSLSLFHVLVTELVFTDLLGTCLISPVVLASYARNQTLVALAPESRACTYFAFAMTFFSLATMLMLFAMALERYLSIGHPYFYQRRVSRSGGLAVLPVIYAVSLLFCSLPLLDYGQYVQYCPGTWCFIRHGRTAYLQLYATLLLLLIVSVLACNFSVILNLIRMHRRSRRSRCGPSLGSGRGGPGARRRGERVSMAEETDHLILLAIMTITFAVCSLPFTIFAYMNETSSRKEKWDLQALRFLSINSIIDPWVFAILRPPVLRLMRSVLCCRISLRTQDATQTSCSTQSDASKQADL
Data set [14] deals with T5, Prostaglandin E2 receptor EP4 subtype (Homo sapiens, UniProt P35408). Nature of the data set: Binding affinity to human EP4 receptor by radioligand binding assay.
T5 sequence (P35408 whole entry): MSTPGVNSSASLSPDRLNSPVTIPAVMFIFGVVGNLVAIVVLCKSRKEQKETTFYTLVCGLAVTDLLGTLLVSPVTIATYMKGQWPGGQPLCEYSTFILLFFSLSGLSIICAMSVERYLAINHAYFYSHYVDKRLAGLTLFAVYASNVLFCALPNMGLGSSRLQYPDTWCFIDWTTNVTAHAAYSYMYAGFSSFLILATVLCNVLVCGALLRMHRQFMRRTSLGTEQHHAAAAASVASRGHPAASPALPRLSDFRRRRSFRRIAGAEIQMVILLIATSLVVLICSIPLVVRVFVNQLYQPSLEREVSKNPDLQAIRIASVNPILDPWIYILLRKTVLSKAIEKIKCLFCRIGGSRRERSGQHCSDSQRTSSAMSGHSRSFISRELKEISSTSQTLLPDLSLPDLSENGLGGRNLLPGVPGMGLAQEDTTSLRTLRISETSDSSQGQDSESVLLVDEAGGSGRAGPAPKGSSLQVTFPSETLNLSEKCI
The target in data set [15] is Prostaglandin F2-alpha receptor (Homo sapiens, UniProt P43088). Kind of data set: Binding affinity to human FP receptor by radioligand binding assay.
Sequence of Prostaglandin F2-alpha receptor (P43088 whole entry): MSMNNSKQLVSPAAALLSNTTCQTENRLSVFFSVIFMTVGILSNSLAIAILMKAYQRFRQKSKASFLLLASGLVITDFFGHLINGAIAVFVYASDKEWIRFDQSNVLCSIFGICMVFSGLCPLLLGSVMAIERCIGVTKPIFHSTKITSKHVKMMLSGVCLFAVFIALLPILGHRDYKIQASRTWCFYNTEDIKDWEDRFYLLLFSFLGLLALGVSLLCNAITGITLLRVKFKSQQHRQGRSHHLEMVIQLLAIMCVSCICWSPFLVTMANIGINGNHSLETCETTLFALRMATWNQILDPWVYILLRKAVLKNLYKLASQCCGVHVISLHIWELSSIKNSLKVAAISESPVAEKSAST
For data set [16], the target named is T1, Prostaglandin E2 receptor EP3 subtype. Kind of data set: Antagonist activity at human EP3 receptor expressed in CHO-K1 cells assessed as reversal of inhibition of forskolin-induced cAMP production. It counts as functional, cell-based. An outline of the steps:
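CHO-K1 cells stably expressing human EP3 were exposed to increasing test compound concentrations for 10 min at 37 °C, with 5 μM forskolin plus 5 nM PGE2 present. Read-out was the block of PGE2's inhibition of the forskolin-induced cAMP rise, giving IC50.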
(In general: cAMP levels reflect the balance of adenylyl cyclase and phosphodiesterase activity.)

Data set [17] concerns the target T5, Prostaglandin E2 receptor EP4 subtype. Kind of data set: Binding affinity to human EP4 receptor at 20 uM by radioligand binding assay.
Data set [18] deals with T4, Prostaglandin E2 receptor EP2 subtype. Kind of data set: Binding affinity to human EP2 receptor at 20 uM by radioligand binding assay.
In data set [19] the target is T6, Prostaglandin E2 receptor EP1 subtype (Homo sapiens, UniProt P34995).
T6 sequence (P34995 whole entry): T3 sequence (whole entry)
Kind of data set: Binding affinity to human EP1 receptor by radioligand binding assay.

pIC50: −log10 of the molar value. In brackets after ≈: the same amount, converted by molar mass. Activity calls are given as the source filed them. No cut-off for these calls is given here.

With `CC12CCCC(/C=C/C(=O)NS(=O)(=O)c3cc(F)c(F)cc3F)=C1N(Cc1ccc(F)c(F)c1)C(=O)C2` (centres undefined), the pIC50 in [1] is 8.11; in data set [13], 4.86; in [14] it was 5.21; in data set [15], 5.42; in data set [16] it was 8.46. For the same molecule, the fold change (FC) in [2] is 9.3. Besides, the remaining at 0.5 h was determined as 89% in data set [3], 75% in data set [4], 87% in [5] and 54% in data set [6]. In data set [7], this molecule registered a solubility above 3 mg/mL. Also, the Selectivity ratio in the data set filed under Homo sapiens [8], in the data set filed under Homo sapiens [9], in the data set filed under Homo sapiens [10] and in the data set listed under Homo sapiens [11] was above 1000 each time. The outcome in data set [12] was inactive.

`Cc1cn(Cc2ccc(F)c(F)c2)c2c(/C=C/C(=O)NS(=O)(=O)c3cc(F)c(F)cc3F)cc(F)cc12` came in with a solubility in data set [7] below 0.04 mg/mL.

As for `CC12CCCC(/C=C/C(=O)NS(=O)(=O)c3cc(F)c(F)cc3F)=C1N(Cc1cccc(Cl)c1Cl)C(=O)C2` (centres undefined), the pIC50 is 8.37 in data set [1], 5.13 in data set [15] and 8.35 in data set [16]. Further, in data set [2], the fold change (FC) was found to be 5.8. Moreover, the remaining at 0.5 h in data set [3] worked out at 50%; in data set [4], 49%. Further, the result in data set [17], in data set [12] and in [18] was inactive. Besides, the Selectivity ratio in the data set listed under Homo sapiens [8], in the data set listed under Homo sapiens [9], in the data set filed under Homo sapiens [10] and in the data set filed under Homo sapiens [11] was above 1000 each time.

`CC12CCCC(/C=C/C(=O)NS(=O)(=O)c3cc(F)c(F)cc3F)=C1N(Cc1ccc(Cl)cc1Cl)C(=O)C2` (centres undefined): the pIC50 in data set [1] is 8.43; in [19] it was 4.94; in data set [14], 4.68; in [15] it was 5.12. Further, the fold change (FC) in [2] came out at 7. Moreover, the remaining at 0.5 h in [3] was 37%; in data set [4], 62%. The Selectivity ratio in the data set listed under Homo sapiens [8], in the data set filed under Homo sapiens [9], in the data set filed under Homo sapiens [10] and in the data set listed under Homo sapiens [11] was above 1000 throughout. In addition, in data set [18], the outcome was inactive.

For `COc1cccc(CN2C(=O)CC3(C)CCCC(/C=C/C(=O)NS(=O)(=O)c4ccc(F)c(F)c4)=C23)c1` (centres undefined), the pIC50 in data set [1] was 7.89; in [19] it was 5.85; in data set [14], 5.12; in data set [15] it was 5.19. Besides, the fold change (FC) in data set [2] came to 4.2. In addition, the remaining at 0.5 h in data set [3] was 42%; in [4], 76%. In addition, the Selectivity ratio in the data set filed under Homo sapiens [8], in the data set listed under Homo sapiens [9], in the data set filed under Homo sapiens [10] and in the data set filed under Homo sapiens [11] was above 1000 each time. For the same molecule, the outcome in data set [18] was inactive.

Consider `CC12CCCC(/C=C/C(=O)NS(=O)(=O)c3ccc(F)c(F)c3)=C1N(Cc1ccc(F)c(F)c1)C(=O)C2` (centres undefined), for which the pIC50 in data set [1] was 8.03; in [13], 5.64; in [14], 5.11; in data set [15], 4.79. Further, in [2], the fold change (FC) amounted to 3.2. Also, the remaining at 0.5 h stood at 82% in data set [3] and 79% in data set [4]. Also, the Selectivity ratio in the data set filed under Homo sapiens [8], in the data set filed under Homo sapiens [9], in the data set listed under Homo sapiens [10] and in the data set filed under Homo sapiens [11] was above 1000 in each case. Further, the outcome in [12] was inactive.

For the molecule `CC1C(=O)N(Cc2ccc(F)c(F)c2)c2c(/C=C/C(=O)NS(=O)(=O)c3cc(F)c(F)cc3F)cccc21` (centres undefined), the solubility in data set [7] is 1.58 mg/mL (≈ 2950 µM).

For the molecule `CC12CCCC(/C=C/C(=O)NS(=O)(=O)c3cc(Cl)c(Cl)s3)=C1N(Cc1ccc3ccccc3c1)C(=O)C2` (centres undefined), the values for the pIC50 in data set [1], in data set [19] and in data set [15] were 8.17, 5.16 and 4.99, respectively. Besides, in data set [2], the fold change (FC) is 7.4. The remaining at 0.5 h in data set [3] was 54%; in data set [4], 64%. The result in data set [17] and in [18] was inactive. Also, the Selectivity ratio in the data set filed under Homo sapiens [8], in the data set listed under Homo sapiens [9], in the data set filed under Homo sapiens [10] and in the data set listed under Homo sapiens [11] was above 1000 throughout.
